Key:
[1] = cited from earlier work
[2] = Pharmacokinetics of 25-mg single morning or evening dose, part 2; assay type: in vivo, human
Outline: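 Open-label two-period crossover in 12 healthy young subjects. Each took single fasted 25-mg doses, morning and evening, separated by a washout of at least 11 days. Blood was sampled pre-dose to 96 h and measured by LC-MS/MS. AUC0–tz, AUC0–∞ and Cmax were given as adjusted gMeans with evening/morning ratio and 90% CI. tmax was given as median (range).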

In the case of `C[C@@H](Oc1ccc(S(C)(=O)=O)cc1C(=O)N1C[C@@H]2C[C@]2(c2cc(C(F)(F)F)on2)C1)C(F)(F)F` [BI 425809], the “Adjusted gMean ratio Cmax, tablet fasted vs. oral solution fasted” value ([1]; 90% CI 45.1–55.4) is given as 50.0%, the “Adjusted gMean ratio AUC0–tz, tablet fasted vs. oral solution fasted” value ([1]; 90% CI 74.0–87.6) is given as 80.5% and the “Adjusted gMean ratio AUC0–tz, tablet fed vs. strongly fasted” value ([1]; high-fat/high-calorie breakfast ~ 1000 kcal, 90% CI 115.7–137.0) is given as 125.9%. The “Adjusted gMean ratio Cmax, tablet fed vs. strongly fasted” value ([1]; high-fat/high-calorie breakfast ~ 1000 kcal, 90% CI 128.3–157.4) was 142.1%, the “increase in AUC, high-fat/high-calorie meal vs. fasted” value ([1]; single dose 25 mg tablet) was 26% and the “increase in Cmax, high-fat/high-calorie meal vs. fasted” value ([1]; single dose 25 mg tablet) was 42%. The “median time to maximum plasma concentration” value ([1]; single doses 0.5–150 mg, oral solution, young healthy male volunteers) was ~ 45 min, the “tolerability of single doses” value ([1]; single doses up to 100 mg, oral solution, young healthy male volunteers) was “generally well tolerated” and the “AUC0–tz, adjusted gMean ratio evening/morning (90% CI)” value ([2]; 25 mg single dose) was 120 (107–135) %. For the same compound, the “AUC0–∞, adjusted gMean ratio evening/morning (90% CI)” value ([2]; 25 mg single dose) was 118 (104–134) %, the “Cmax, adjusted gMean ratio evening/morning (90% CI)” value ([2]; 25 mg single dose) was 115 (98.1–136) % and the “higher gMean Cmax, evening compared with morning administration” value ([2]; 25 mg single dose, 90% CI 98.1–136) was 15%. The “higher AUC0–tz, evening compared with morning administration” value ([2]; 25 mg single dose, 90% CI 107–135) was 20%, the “AUC0–tz, adjusted gMean” value ([2]; 25 mg single evening dose, fasted) was 8.41 µM·h and the “higher exposure, evening compared with morning” value ([2]; 25-mg tablet) was 15–20%. The AUC(0-t) ([2]; human, plasma, oral, 25 mg) was 7 µM·h, the Tmax ([2]; human, plasma, oral, 25 mg) was 4.5 h and the AUC(0-inf) ([2]; human, plasma, oral, 25 mg, AUC0–∞, adjusted gMean, 25 mg single morning dose, fasted) was 8.77 µM·h. It also gave a Cmax ([2]; human, plasma, oral, 25 mg, Cmax, adjusted gMean, 25 mg single morning dose, fasted) of 241 nM.

Reference: publication PMC6061410 (Clinical Drug Investigation, 2018)
